Measured values published in ChEMBL document CHEMBL4316638, “Bioactive Meroterpenoids and Isocoumarins from the Mangrove-Derived Fungus Penicillium sp. TGM112” (J Nat Prod, 2019).
Converted amounts (≈) assume the structure as drawn. The source made the active and inactive calls. The rule behind the calls is not given here.

Columns and labels:
RAW264.7 = assay: Inhibition of LPS-induced nitric oxide production in mouse RAW264.7 cells preincubated for 30 mins followed by LPS-stimulation and measured after 24 hrs by Griess assay; type: functional, cell-based
In short: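 RAW264.7 macrophages seeded at 50 000 cells/well and grown 24 h, then exposed to compound for 30 min at 37 °C before LPS (100 ng/mL) co-incubation for 24 h. Nitrite in supernatant measured by Griess reagent (10 min mixing), absorbance 540 nm. Compounds from 10 mM DMSO stocks; final DMSO ≤0.1%. Dexamethasone positive control. Triplicate runs; IC50 calculated.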

Escherichia coli = assay: Antibacterial activity against Escherichia coli ATCC 25922 by microplate assay; type: functional, organism-based
Vibrio parahaemolyticus = assay: Antibacterial activity against Vibrio parahaemolyticus ATCC 17802 by microplate assay; type: functional, organism-based
HeLa = assay: Cytotoxicity against human HeLa cells measured after 7 days by MTT assay; type: functional, cell-based
Bacillus cereus = assay: Antibacterial activity against Bacillus cereus ATCC 11778 by microplate assay; type: functional, organism-based
Staphylococcus aureus [1] = assay: Antibacterial activity against Staphylococcus aureus ATCC 25923 by microplate assay; type: functional, organism-based
Caenorhabditis elegans = assay: Insecticidal activity against Caenorhabditis elegans measured at 12 […]; type: functional, organism-based
In short: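 L1 C. elegans (30−40 worms/well) in S medium with E. coli OP50 and chloramphenicol, exposed to compound at 40, 20, 10, 5, 1 and 0 μg/mL diluted in filter-sterilized M-9; 3 replicates per treatment. Plates sealed, kept at 24 °C for 60 h in the dark; dead larvae counted at 12, 24, 36, 48, 60. M-9 negative control, levamisole 1 mg/mL positive control.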

HepG2 = assay: Cytotoxicity against human HepG2 cells measured after 7 days by MTT assay; type: functional, cell-based
A549 = assay: Cytotoxicity against human A549 cells measured after 7 days by MTT assay; type: functional, cell-based
Staphylococcus aureus [2] = assay: Antibacterial activity against methicillin-resistant Staphylococcus aureus ATCC 33591 by microplate assay; type: functional, organism-based
In short: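 MRSA (ATCC 33591) was one strain in a panel of six pathogenic bacteria: four general and two marine Vibrio. Assayed by the microplate method, with ciprofloxacin as positive control.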

Vibrio alginolyticus = assay: Antibacterial activity against Vibrio alginolyticus ATCC 17749 by microplate assay; type: functional, organism-based; conditions: NBRC 15630 = ATCC 17749
Helicoverpa armigera = assay: Insecticidal activity against Helicoverpa armigera hubner measured every other day for 8 days starting from 2 days post dosing; type: functional, organism-based
In short: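 Neonate H. armigera larvae fed artificial diet dosed with serial dilutions of compound (1 mg/mL in DMSO) at 200, 100, 50, 25 and 12.5 μL/well in six-well plates; three groups of three larvae, 3 replicates per treatment. Held at 25 ± 1 °C, 80% relative humidity. Dead larvae counted on days 2, 4, 6, 8. DMSO negative, azadirachtin positive, plain diet blank controls.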

| SMILES | inhibition (RAW264.7) | Activity (Escherichia coli) | Activity (Vibrio parahaemolyticus) | Activity (HeLa) | Activity (Bacillus cereus) | Activity (Staphylococcus aureus [1]) | EC50 (Caenorhabditis elegans) | Activity (HepG2) | Activity (A549) | Activity (Staphylococcus aureus [2]) | Activity (Vibrio alginolyticus) | IC50 (Helicoverpa armigera) |
| --- | --- | --- | --- | --- | --- | --- | --- | --- | --- | --- | --- | --- |
| C=C1[C@@]23C(=O)O[C@H](C)[C@@]2(O)C(=O)O[C@]1(C)[C@@H](O)C1=C2COC4CC(=O)OC(C)(C)[C@@]24CC[C@@]13C (stereo partly specified) | inactive | inactive | inactive | inactive | inactive | inactive | 19.1 µg/mL (≈ 40.3 µM) | inactive | inactive | inactive | inactive | – |
| C=C1[C@@]23C(=O)O[C@H](C)[C@]24O[C@@]2(C(=C)[C@]5(C=CC(=O)OC5(C)C)C[C@@H](O)[C@]32C)[C@H](OC(C)=O)[C@@]1(C)OC4=O | inactive | inactive | inactive | inactive | inactive | inactive | 20.6 µg/mL (≈ 40 µM) | inactive | inactive | inactive | inactive | – |
| C/C=C(\C)C(=O)O[C@H]1C[C@@H](OC(C)=O)[C@@]2(C(=O)OC)CO[C@H]3[C@@H](O)[C@@](C)([C@]45O[C@@]4(C)[C@H]4C[C@@H]5O[C@@H]5OC=C[C@@]54O)[C@H]4[C@]1(CO[C@]4(O)C(=O)OC)[C@@H]32 [AZADIRACTIN] | – | – | – | – | – | – | – | – | – | – | – | 25 µg/mL (≈ 34.7 µM) |
| O=C1O[C@H](CCCO)Cc2cccc(O)c21 | inactive | inactive | inactive | inactive | inactive | inactive | – | inactive | inactive | inactive | inactive | – |
| C=C1[C@@]23C(=O)O[C@H](C)[C@]24O[C@@]2(C(=C)[C@]5(CCC(=O)OC5(C)C)C[C@@H](O)[C@]32C)[C@H](OC(C)=O)[C@@]1(C)OC4=O | inactive | inactive | inactive | inactive | inactive | inactive | – | inactive | inactive | inactive | inactive | 50 µg/mL (≈ 96.8 µM) |
| C=C1[C@]2(C)C(=O)[C@]3(O)[C@@H](C)OC(=O)[C@]13[C@@]1(C)CC[C@@]3(C=CC(=O)OC3(C)C)C(C)=C1[C@@H]2OC(C)=O | inactive | inactive | inactive | inactive | inactive | inactive | – | inactive | inactive | inactive | inactive | – |
| C=C1[C@@]23C(=O)O[C@H](C)[C@@]2(O)C(=O)O[C@]1(C)[C@@H](OC(C)=O)C1=C(C)[C@]2(CCC(=O)OC2(C)C)CC[C@@]13C | inactive | inactive | inactive | inactive | inactive | inactive | – | inactive | inactive | inactive | inactive | 50 µg/mL (≈ 99.5 µM) |
| CC(=O)OCCC[C@@H]1Cc2cccc(O)c2C(=O)O1 | inactive | inactive | inactive | inactive | inactive | inactive | – | inactive | inactive | inactive | inactive | – |
| C[C@@H](O)CCC[C@H]1OC(=O)c2c(O)cccc2[C@@H]1O | inactive | inactive | inactive | inactive | inactive | inactive | – | inactive | inactive | inactive | inactive | 100 µg/mL (≈ 376 µM) |
| c1ccc([C@H]2CN3CCSC3=N2)cc1 [LEVAMISOLE] | – | – | – | – | – | – | 4.8 µg/mL (≈ 23.5 µM) | – | – | – | – | – |
| CC(=O)CCC[C@@H]1Cc2cccc(O)c2C(=O)O1 | inactive | inactive | inactive | inactive | inactive | inactive | – | inactive | inactive | inactive | inactive | – |
| C[C@H](O)CCC[C@@H]1C[C@@H]2C[C@@H](O)CC(O)=C2C(=O)O1 | inactive | inactive | inactive | inactive | inactive | inactive | – | inactive | inactive | inactive | inactive | 200 µg/mL (≈ 740 µM) |
| CC(=O)CCC[C@@H]1C[C@@H]2C[C@@H](O)CC(O)=C2C(=O)O1 | inactive | inactive | inactive | inactive | inactive | inactive | – | inactive | inactive | inactive | inactive | 200 µg/mL (≈ 745 µM) |
| COc1c(O)ccc2c1C(=O)O[C@H](CCCC(C)=O)C2 | inactive | inactive | inactive | inactive | inactive | inactive | – | inactive | inactive | inactive | inactive | – |
| COC(=O)CC[C@@H]1Cc2ccc(O)c(OC)c2C(=O)O1 | inactive | inactive | inactive | inactive | inactive | inactive | – | inactive | inactive | inactive | inactive | 200 µg/mL (≈ 714 µM) |
| COc1ccc2c(c1O)C(=O)O[C@H](CCCO)C2 | inactive | inactive | inactive | inactive | inactive | inactive | – | inactive | inactive | inactive | inactive | – |
| C[C@@H](O)CCC[C@@H]1Cc2c(O)ccc(O)c2C(=O)O1 | inactive | inactive | inactive | inactive | inactive | inactive | – | inactive | inactive | inactive | inactive | 100 µg/mL (≈ 376 µM) |
| COc1c(O)ccc2c1C(=O)O[C@H](CCC[C@@H](C)O)C2 | inactive | inactive | inactive | inactive | inactive | inactive | – | inactive | inactive | inactive | inactive | – |
